This is a sample that favours compounds with a hit; in the whole collection about 1.8% have one here.
NTR1 ag: agonists of human neurotensin receptor NTR1. P30989. NTR1-U2OS beta-arrestin-GFP spot imaging, agonist mode. activation, % at 20 µM. 0.17% of 330,000 active. AID 493036;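 active = activation at or above 40% of the spot to cytoplasm intensity ratio, with at least 20 cells analyzed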
MC4R antag cAMP: antagonists of human melanocortin 4 receptor (MC4R). P32245. AID 540295. 0.48% of 360,000 active. inhibition, % at 6.5 µM. MC4R-expressing cells, MTII-stimulated cAMP, LANCE TR-FRET;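 active = inhibition above its plate's cutoff, the mean of tested wells on that plate plus 3 SD, cut at about 29% in these data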
Target sequence (P32245 whole entry, looked up): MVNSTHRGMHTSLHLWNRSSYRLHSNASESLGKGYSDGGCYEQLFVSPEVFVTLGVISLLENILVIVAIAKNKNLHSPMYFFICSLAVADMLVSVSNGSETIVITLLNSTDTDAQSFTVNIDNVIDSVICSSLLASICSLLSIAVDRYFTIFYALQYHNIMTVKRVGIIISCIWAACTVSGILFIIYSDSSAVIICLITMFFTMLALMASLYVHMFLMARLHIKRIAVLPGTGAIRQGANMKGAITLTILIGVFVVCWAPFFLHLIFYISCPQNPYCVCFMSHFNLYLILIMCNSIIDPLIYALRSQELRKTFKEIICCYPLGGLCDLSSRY
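Assay system: U2OS-MC4R stable cell line; Also added: Melanotan II; Technique: Eu-cAMP/anti-cAMP TR-FRET, emission 671 nm; Times: 30-min compound, 1-h challenge, 1-h detection, room temperature.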
MC4R ag barr: human MC4R agonism via beta-arrestin; U2OS MC4R beta-arrestin complementation, luminescence; percent of melanotan II response, DMSO zero; 0.98% of 360,000 active; AID 540308; activation, % at 8.9 µM; P32245;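 active = activation above a per-plate cutoff, the mean activation of sample wells on that plate plus 3 SD, cut at about 8% in these data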
AI-2 QS mod: modulates the Vibrio harveyi AI-2 quorum sensing system; Vibrio harveyi JMH597 AI-2 luminescence/OD600 ratio, 9 h; hits give low values; strain lacks LuxN and CqsS sensors; 0 = neutral-control median; activity change, % at 7.5 µM; 0.4% of 300,000 active; AID 2094; in the data active = activity change below about -75%, passing the limit was not always enough;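 also: luminescence divided by OD600 gain over 9 h not by final OD600 alone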
cAMP nonselect: counter-screen for MC4R antagonists: nonselective cAMP signaling inhibitors; shares compounds with MC4R antag cAMP; parental U2OS, forskolin cAMP, LANCE TR-FRET; inhibition, % at 6.5 µM; 26% of 1,600 active;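 active = mean inhibition over triplicates above the low-control well mean plus 3 SD, set per campaign, cut at about 13% in these data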;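 also: signal is single emission at 671 nm which falls as cellular cAMP rises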
MC4R antag conf: human MC4R cAMP antagonism confirmation; shares compounds with MC4R antag cAMP; MC4R-expressing cells, MTII-stimulated cAMP, TR-FRET; inhibition, % at 6.5 µM; 27% of 1,600 active; in the data active = inhibition above about 29%
A number is an active result; – = inactive; · = no result given; + = active, no number.

SMILES	NTR1 ag	MC4R antag cAMP	MC4R ag barr	AI-2 QS mod	cAMP nonselect	MC4R antag conf
CC(=O)Oc1ccc2nc(-c3ccco3)oc(=O)c2c1	–	34	–	·	–	39
O=C(Nc1ccc(N=Nc2ccccc2)cc1)c1ccc(Cl)cc1Cl	–	–	–	–	·	·
Cc1cccc(C(=O)NCC(=O)OCC(=O)c2ccc(Br)s2)c1	–	44	–	·	33	70
CC1CCCN(C2(O)C(=O)Nc3ccc(Cl)cc32)C1 (stereo not given)	–	–	–	–	·	·
COC(=O)CSc1ccc(C#N)c(SCC(=O)OC)c1	–	35.2	–	–	16.9	–
COc1ccc(C#Cc2c(-c3ccsc3)oc3ccc(N4CCOCC4)cc23)cc1	–	–	–	–	·	·
Cc1[nH]nc(S(=O)CC(=O)O)c1[N+](=O)[O-] (stereo not given)	–	31.4	–	–	–	–
Cc1cc(C)n2nc(C(=O)NNC(=O)c3ccc(Cl)cc3)nc2n1	–	35.8	–	–	–	–
CC(=O)Nc1cccc(-c2cc(NC(C)=O)c3ncc(-c4ccc(C(C)=O)cc4)n3c2)c1	·	33	9.0	·	–	–
O=C(OCc1ccccc1)N1CCC2CC1c1c(Cl)cccc12 (stereo not given)	·	29.5	–	·	–	–
COc1ccc(C(C(=O)NC(C)(C)C)N(C(=O)CCC(=O)Nc2cc(C)on2)c2ccccc2F)cc1 (stereo not given)	–	30.1	–	–	–	–
Cc1ccc(C(=O)N2CCN(c3ccc(C(F)(F)F)cn3)CC2)o1	–	–	–	·	·	·
CCN(c1ccccc1)S(=O)(=O)c1cc(C(=O)OC2CCOC2=O)ccc1C (stereo not given)	–	40	–	·	24	37
CN(CC(=O)Nc1ccc(Cl)c(C(F)(F)F)c1)C(=O)C1(c2ccccc2)CC1	–	–	–	–	·	·
O=C(c1ccco1)N1CCN(c2ncnc3scc(-c4ccc(Cl)cc4)c23)CC1	·	30.5	–	·	–	–
CN(CC(=O)Nc1cccc(S(=O)(=O)N2CCCC2)c1)CC(=O)Nc1ccc(Cl)c(C(F)(F)F)c1	–	–	–	–	·	·
NC(=O)C1CCN(C(=O)CC2(CC(=O)O)CCCC2)CC1	–	–	–	–	·	·
O=C(COC(=O)CCN1C(=O)c2cccc([N+](=O)[O-])c2C1=O)NCc1ccccc1	–	33.0	–	–	–	–
CCN1CCN(CCCNC(=O)c2ccc(/C=C3/Oc4ccccc4N(Cc4cccc(C)c4)C3=O)cc2)CC1	–	–	–	–	·	·
Cc1ccc(S(=O)(=O)N(C)CC(=O)OCC(=O)N2CCN(c3ccccc3)CC2)cc1	–	33.2	–	–	19.9	–
CC1=C(CO)C(=O)OC([C@@H](C)C2CC[C@H]3C4C[C@H]5O[C@]56[C@@H](O)C=CC(=O)[C@]6(C)C4CC[C@]23C)C1 (stereo not given in full)	·	38.6	–	–	–	48.3
O=C(/C=C/c1ccccc1[N+](=O)[O-])OCC(=O)c1ccccc1	–	–	–	–	·	·
CCN(CC)S(=O)(=O)c1cccc(C(=O)NC(C(=O)NNC(=O)c2ccccc2F)C(C)C)c1 (stereo not given)	·	–	–	·	·	·
CCOC(=O)CCC(NC(=O)c1ccc(NCN2C(=O)c3ccccc3C2=O)cc1)C(=O)OCC (stereo not given)	–	–	–	–	·	·
O=C1c2cccc([N+](=O)[O-])c2C(=O)N1c1ccccc1	–	30	–	–	–	–
SMILES	NTR1 ag	MC4R antag cAMP	MC4R ag barr	AI-2 QS mod	cAMP nonselect	MC4R antag conf
Cc1cccc(C(=O)NCC(=O)OCC(=O)NCCNC(=O)COC(=O)CNC(=O)c2cccc(C)c2)c1	–	–	–	–	·	·
Cc1cc(NC(=O)c2cc(-c3cccc(Cl)c3)on2)no1	–	–	–	–	·	·
CCCNC(=O)CN1CCN(c2cc3ccccc3c(Cl)n2)CC1	–	–	–	–	·	·
O=C(Cn1ncc(Cl)c(Cl)c1=O)NC1CCCCC1	–	47	–	·	29	72
CC(=O)NS(=O)(=O)c1ccc(N=c2ssc3c2-c2cc(C)c(C)cc2NC3(C)C)cc1	–	31	–	–	–	–
O=C(C1COc2ccccc2O1)N1CCN(c2nc3c(F)cc(F)cc3s2)CC1 (stereo not given)	–	–	–	–	·	·
CNC[C@H](Cc1ccccc1)NC[C@@H](Cc1cccc2ccccc12)NCCc1ccc(C)cc1	–	31	–	–	–	–
Cc1cccc(C)c1N1CCN(c2n[nH]c(N)n2)CC1	–	–	–	–	·	·
COc1cc(CN2CCN(C(=O)c3cccc4ccccc34)CC2)cc(OC)c1O	–	–	–	–	·	·
CCCOc1ccc(F)cc1-c1cc(C(=O)Nc2ccc(OC)c(OC)c2)[nH]n1	·	–	–	·	·	·

Source: PubChem BioAssay (several laboratories)
